The values below come from ChEMBL document CHEMBL4196188, “GEX1A, a Polyketide from Streptomyces chromofuscus, Corrects the Cellular Defects Associated with Niemann-Pick Type C1 in Human Fibroblasts” (J Nat Prod, 2018).

Active and inactive are the calls of the source. No cut-off for these calls is given here.

The target of series [1] is Splicing factor 3B subunit 1 (Homo sapiens) (UniProt O75533). As to the kind of experiment: Binding affinity to SAP155 in human GM18453 cells harboring NPC1 mutant assessed as restoration of cholesterol trafficking at 50 nM after 48 hrs by filipin-staining based fluorescence microscopic analysis. It is filed as cell-based. In a few lines: (§1)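 GM18453 NPC1-mutant fibroblasts were exposed for 48 h to 1 nM–5 μM compound, with DMSO vehicle and SAHA (5 μM) positive control. Cells were fixed, stained with filipin for unesterified cholesterol, and imaged by automated fluorescence microscopy. Filipin area sum per cell count was taken from four images per condition across four independent replicates.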
Chain of Splicing factor 3B subunit 1 (Homo sapiens) (O75533 whole entry, canonical isoform): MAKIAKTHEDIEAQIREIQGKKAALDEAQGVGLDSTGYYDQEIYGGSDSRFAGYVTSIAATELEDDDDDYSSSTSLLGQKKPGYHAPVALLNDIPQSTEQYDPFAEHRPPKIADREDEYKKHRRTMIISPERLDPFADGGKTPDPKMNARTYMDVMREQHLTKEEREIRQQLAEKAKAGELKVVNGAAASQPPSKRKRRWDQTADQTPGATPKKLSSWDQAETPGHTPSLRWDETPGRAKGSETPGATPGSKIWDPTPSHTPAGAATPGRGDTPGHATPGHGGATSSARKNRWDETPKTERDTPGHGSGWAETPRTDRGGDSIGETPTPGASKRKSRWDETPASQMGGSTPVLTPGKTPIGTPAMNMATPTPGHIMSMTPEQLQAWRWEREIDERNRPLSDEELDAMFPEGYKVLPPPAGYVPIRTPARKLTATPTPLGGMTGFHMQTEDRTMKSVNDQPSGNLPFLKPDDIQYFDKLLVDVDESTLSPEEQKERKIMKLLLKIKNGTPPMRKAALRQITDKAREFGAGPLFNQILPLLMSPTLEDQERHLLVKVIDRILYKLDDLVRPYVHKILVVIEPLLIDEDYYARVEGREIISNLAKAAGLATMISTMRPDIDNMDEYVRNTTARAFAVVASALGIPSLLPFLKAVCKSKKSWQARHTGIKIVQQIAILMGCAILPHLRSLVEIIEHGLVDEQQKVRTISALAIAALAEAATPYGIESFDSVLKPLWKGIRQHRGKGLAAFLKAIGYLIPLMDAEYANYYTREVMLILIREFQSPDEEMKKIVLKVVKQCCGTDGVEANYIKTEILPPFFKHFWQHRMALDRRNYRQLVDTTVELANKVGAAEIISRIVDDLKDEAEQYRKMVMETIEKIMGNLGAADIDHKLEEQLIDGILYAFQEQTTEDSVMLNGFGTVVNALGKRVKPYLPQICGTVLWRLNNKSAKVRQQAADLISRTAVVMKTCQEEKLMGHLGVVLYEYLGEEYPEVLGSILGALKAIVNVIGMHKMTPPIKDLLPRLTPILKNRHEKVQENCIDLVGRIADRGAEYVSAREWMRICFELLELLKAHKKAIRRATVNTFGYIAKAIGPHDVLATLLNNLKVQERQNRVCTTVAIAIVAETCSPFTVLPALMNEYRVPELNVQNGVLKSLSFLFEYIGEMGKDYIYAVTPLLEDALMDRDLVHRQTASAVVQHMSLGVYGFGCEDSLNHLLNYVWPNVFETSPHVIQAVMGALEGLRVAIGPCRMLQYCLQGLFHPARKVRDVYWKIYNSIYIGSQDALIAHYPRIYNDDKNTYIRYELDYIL

The nature of series [2]: Protein binding in human plasma. It is filed as ADME, cell-free.
Series [3] can be described thus: Aqueous solubility of the compound in pH 7.4 buffer. The format is physicochemical.
In series [4] the target is Splicing factor 3B subunit 1 (Homo sapiens) (UniProt O75533). As to the kind of experiment: Binding affinity to SAP155 in human GM18453 cells harboring NPC1 mutant assessed as increase in 180 kDa NPC1 protein expression at 50 nM pretreated for 48 hrs followed by endoglycosidase H addition and measured after overnight incubation by Western blot analysis. It is filed as cell-based. In short, it runs like this: (§2)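 GM18453 fibroblasts were exposed 48 h to 50 nM compound, SAHA 5 μM or DMSO 0.1%. 25 μg lysate was denatured 10 min at 65°C, digested with Endo H (1000 U) about 18 h at 37°C, then run on SDS-PAGE. Blots were probed with rabbit anti-NPC1. Isoforms were quantified by densitometry against DMSO control across four independent experiments.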

The target is the same in series [5]. Briefly: Binding affinity to SAP155 in human GM18453 cells harboring NPC1 mutant assessed as increase in 120 kDa NPC1 protein expression at 50 nM measured after 48 hrs by Western blot analysis. It is filed as cell-based. In a few lines: (§3)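 GM18453 fibroblasts were treated 48 h at 37°C, 5% CO2 with 50 nM compound, SAHA 5 μM or DMSO 0.1% v/v, then lysed in RIPA with protease inhibitors. 25–50 μg protein was run on 4–20% SDS-PAGE, blotted to PVDF and probed with rabbit polyclonal C-terminal anti-NPC1 (1:1000, overnight, 4°C). Detection used HRP anti-rabbit and ECL film.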
For orientation: A western blot detects proteins with antibodies after separation by electrophoresis.

The target is the same in series [6]. Briefly: Binding affinity to SAP155 in human GM18453 cells harboring NPC1 mutant assessed as increase in 100 kDa NPC1 protein expression at 50 nM pretreated for 48 hrs followed by endoglycosidase H addition and measured after overnight incubation by Western blot analysis relative to control. It is filed as cell-based. In short, it runs like this:
as §2

For series [7] the target is unchanged. As to the kind of experiment: Binding affinity to SAP155 in human GM18453 cells harboring NPC1 mutant assessed as increase in 120 kDa NPC1 protein expression at 50 nM pretreated for 48 hrs followed by PNGaseF addition and measured after overnight incubation by Western blot analysis. It is filed as cell-based. In short, it runs like this: (§4)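 After 48 h exposure of GM18453 fibroblasts to 50 nM compound (controls SAHA 5 μM, DMSO 0.1%), 25 μg lysate with SDS, DTT and Tris-HCl pH 8 was digested with PNGase F (1000 U) about 18 h at 37°C. Samples were immunoblotted with rabbit anti-NPC1, and isoforms were quantified by densitometry over four independent experiments.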

Series [8] in a line: Cytotoxicity against human GM18453 cells harboring NPC1 mutant assessed as effect on cell shape at 5 uM. The format is cell-based. In a few lines:
as §1

The target of series [9] is Splicing factor 3B subunit 1 (Homo sapiens) (UniProt O75533). As to the kind of experiment: Binding affinity to SAP155 in human GM18453 cells harboring NPC1 mutant assessed as increase in 250 kDa NPC1 protein expression at 50 nM pretreated for 48 hrs followed by endoglycosidase H addition and measured after overnight incubation by Western blot analysis. The format is cell-based. In short, it runs like this:
as §2

Series [10] shares this target. Briefly: Binding affinity to SAP155 in human GM18453 cells harboring NPC1 mutant assessed as increase in 100 kDa NPC1 protein expression at 50 nM measured after 48 hrs by Western blot analysis. The format is cell-based. In a few lines: as §3
A short description of series [11]: Permeability in human Caco2 cells. The format is ADME, cell-based. As to conditions: caco-2. (Caco-2 cells form a polarised layer with tight junctions and transporters.)
The target of series [12] is Splicing factor 3B subunit 1 (Homo sapiens) (UniProt O75533). Briefly: Binding affinity to SAP155 in human GM18453 cells harboring NPC1 mutant assessed as increase in 180 kDa NPC1 protein expression at 50 nM measured after 48 hrs by Western blot analysis. It is filed as cell-based. In short, it runs like this:
as §3

Series [13] can be described thus: Mean residence time in ICR mouse at 2 mg/kg by LC-MS/MS analysis. The format is ADME, organism-based. The conditions noted are these: in vivo.
Series [14] can be described thus: Protein binding in mouse plasma. It is filed as ADME, cell-free.
Series [15] in a line: Stability in human liver microsomes. The format is ADME, microsome. Background: Microsomes from liver hold many membrane-bound enzymes, among them those of drug oxidation.
Series [16] addresses Splicing factor 3B subunit 1 (Homo sapiens) (UniProt O75533). Briefly: Binding affinity to SAP155 in human GM18407 cells harboring NPC1 R404Q/M1142T mutant assessed as restoration of cholesterol trafficking at 0.001 to 5 uM after 48 hrs by filipin-staining based fluorescence microscopic analysis. It is filed as cell-based.
Series [17] in a line: Aqueous solubility of the compound in HBSS solution. It is filed as physicochemical. The conditions noted are these: buffer.
For series [18], the target named is Splicing factor 3B subunit 1 (Homo sapiens) (UniProt O75533). As to the kind of experiment: Binding affinity to SAP155 in human GM18453 cells harboring NPC1 mutant assessed as increase in 180 kDa NPC1 protein expression at 50 nM pretreated for 48 hrs followed by PNGaseF addition and measured after overnight incubation by Western blot analysis. The format is cell-based. In short, it runs like this:
as §4

Series [19] is described as follows: Stability in mouse liver microsomes. The format is ADME, microsome.
Series [20] is described as follows: Cytotoxicity against human GM18453 cells harboring NPC1 mutant assessed as effect on nuclei shape at 5 uM. It is filed as cell-based. In short, it runs like this: as §1

Take `CO[C@H]([C@@H](C)[C@H]1O[C@]1(C)C[C@H](C)/C=C/C=C(\C)[C@H]1O[C@@H](CC(=O)O)CC[C@@H]1C)[C@@H](C)O`: the result in series [1], in series [5], in series [7], in [10] and in series [12] was Active. For the same molecule, the PB result in series [2] and in series [14] was “Active” in each case. In addition, the solubility entry in [3] and in series [17] was “Soluble” throughout. Further, the result in series [4], in [9], in [16] and in series [18] was inactive. Further, in series [6], the fold change (FC) came out at 1.5. Further, the Activity result in series [8] and in series [20] was “Toxic” each time. The permeability result in [11] is “Permeable”. The same molecule came in with a mean residence time (MRT) in [13] of 4.53 h. Moreover, the Stability entry in series [15] and in series [19] was “Stable” throughout.

With `COC(=O)C[C@H]1CC[C@H](C)[C@@H](/C(C)=C/C=C/[C@@H](C)C[C@@]2(C)O[C@@H]2[C@H](C)[C@@H](OC)[C@@H](C)OC(C)=O)O1`, the outcome in series [1] was Active. Besides, the outcome in series [16] was inactive.

With `COC(=O)C[C@H]1CC[C@H](C)[C@@H](/C(C)=C/C=C/[C@@H](C)C[C@@]2(C)O[C@@H]2[C@H](C)[C@@H](OC)C(C)=O)O1`, the result in series [1] was Active. Besides, the result in series [16] was inactive.

With `COC(=O)C[C@H]1CC[C@H](C)[C@@H](/C(C)=C/C=C/[C@@H](C)C[C@@]2(C)O[C@@H]2[C@H](C)[C@@H](OC)[C@@H](C)O)O1`, the result in [1] was Active. Further, the result in series [16] was inactive.

What is called MRT is a mean duration of stay, worked out from the concentration-time curve.
